# Experimental data: PubChem BioAssay AID504354 (Broad Institute, 2011)
# A number with no mark means an inactive call.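 The calls were made as follows: active = curve reaches 10% of the strong reference activator's caspase signal at or below the top valid tested dose; inactive = signal moves in the opposite direction, or the rest.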
# Test: caspase activation in unprimed MEWO cells, dose response, counter-screen for A1 inhibitor project, cell-based, luminescence, dry powder, set 2 (AID 504354)
# Settings: caspase-Glo luminescence, 3 h, stronger effect = higher value; at 35 µM unless noted
# Procedure, shortened: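 Doses: Compound delivered into wells by pin transfer | Assay system: Unprimed A1-expressing MEWO cells | Amount: 2500 cells/well | Schedule: 3 h 37 °C compound exposure, 1 h room-temperature reagent incubation | Measured by: CaspaseGlo luminescence | Measure: Caspase activity from luminescent signal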
row,SMILES,caspase activation
1,Cn1c(=O)c([N+](=O)[O-])c(Nc2ccc(Cl)cc2)c2ccccc21,1.87% [at 1 µM]
2,CCOC(=O)N1CCN(c2c([N+](=O)[O-])c(=O)n(C)c3ccccc23)CC1,2.35%
3,CCSc1c([N+](=O)[O-])c(=O)oc2ccccc12,-0.935% [at 0.26 µM]
4,Cc1ccc(Sc2cc(=O)n(C)c3ccccc23)cc1,-6.38%
5,CCOCCCNc1c([N+](=O)[O-])c(=O)n(C)c2ccccc12,2.4%
6,O=C(Oc1cccc(/C=N/Nc2nc(Nc3ccccc3)nc(N3CCOCC3)n2)c1)c1ccco1,2.6% [at 16 µM]
7,Cn1c(=O)c([N+](=O)[O-])c(-n2cnc3ccccc32)c2ccccc21,1.87% [at 4.2 µM]
8,Cn1c(=O)c([N+](=O)[O-])c(Cl)c2ccccc21,4.66% [at 8 µM]
9,CN1C(=O)C(C)(C)N(Cc2ccccc2)c2ccccc21,0.935% [at 2.1 µM]
10,Cn1c(=O)c([N+](=O)[O-])c(Oc2ccccc2)c2ccccc21,2.97% [at 0.135 µM]
11,Cc1ccc(Sc2c([N+](=O)[O-])c(=O)n(C)c3ccccc23)cc1,2.38%
12,O=c1oc2ccccc2c(Cl)c1[N+](=O)[O-],-4.52% [at 16 µM]
13,Cc1ccc(Nc2c([N+](=O)[O-])c(=O)oc3ccccc23)cc1,1.87% [at 2.1 µM]
14,Cc1ccc(Sc2c([N+](=O)[O-])c(=O)oc3ccccc23)cc1,-4.32%
15,O=c1oc2ccccc2c(N2CCCCC2)c1[N+](=O)[O-],-1.32% [at 16 µM]
16,Cc1ccc(Nc2c([N+](=O)[O-])c(=O)n(C)c3ccccc23)cc1,1.4% [at 1 µM]
17,O=c1oc2ccccc2c(Nc2cc(Cl)cc(Cl)c2)c1[N+](=O)[O-],-1.06% [at 8 µM]
18,Cc1ccc(Sc2c([N+](=O)[O-])cnc3ccccc23)cc1,6.63% [at 16 µM]
19,O=c1oc2ccccc2c(Sc2ccccc2)c1[N+](=O)[O-],-5.15%
20,O=[N+]([O-])c1cnc2ccccc2c1Sc1ccccc1,5.29% [at 16 µM]
